The values below come from ChEMBL document CHEMBL1926544, “Tyrosine-based 1-(S)-[3-hydroxy-2-(phosphonomethoxy)propyl]cytosine and -adenine ((S)-HPMPC and (S)-HPMPA) prodrugs: synthesis, stability, antiviral activity, and in vivo transport studies” (J Med Chem, 2011).

The nature of series [1]: Half life in phosphate buffer at pH 6.5 at 37 degC by LC/MS analysis. In kind it is physicochemical.
Series [2] can be described thus: Half life in phosphate buffer at pH 7.4 at 37 degC assessed as half life by LC/MS analysis. In kind it is physicochemical.
Series [3] in a line: Half life in Sprague-Dawley rat intestinal homogenate at pH 6.5 by LC/MS analysis. In kind it is ADME, tissue-based, Intestine. Put shortly:
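Compound stock (1 mg/ml, 400 µL) mixed with 260 µL buffer and 140 µL homogenate, 37 °C. Samples taken over time, quenched with methanol, centrifuged, supernatant analysed by LC-MS (C18, acetonitrile gradient in ammonium acetate pH 5.5). Run separately for each phosphorus diastereomer.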

Series [4] can be described thus: Antiviral activity against Cowpox virus Brighton infected in HFF cells incubated for 3 days by plaque reduction assay. The series is classed as functional, cell-based, Cowpox virus (Brighton Red). (In general: Plaques are areas of infected cells; plaque reduction assays count them against a control.)
The next series deals with Vaccinia virus. Nature of the series: Antiviral activity against Vaccinia virus Copenhagen infected in HFF cells incubated for 3 days by plaque reduction assay. The series is classed as functional, organism-based, Orthopoxvirus vaccinia.
The subject of another series is Human alphaherpesvirus 1. The series is described as follows: Antiviral activity against HSV1 KOS infected in HFF cells incubated for 3 days by plaque reduction assay. In kind it is functional, organism-based. Summed up: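 HFF monolayer plaque reduction, about 100 plaques per well. Drug overlay (100 µM down to 0.03 µM), about 3 days incubation, crystal violet staining, macroscopic plaques counted. IC50 from regression of % plaque reduction relative to no-drug wells. Duplicate; acyclovir run as positive control.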

In another series the test system is Human betaherpesvirus 5. The series is described as follows: Antiviral activity against HCMV Towne infected in HFF cells incubated for 10 days by plaque reduction assay. In kind it is functional, organism-based. Put shortly: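 Towne strain (plaque-purified P0) on HFF cells, about 100 plaques per well. Drug overlay (100 µM down to 0.03 µM), about 10 days incubation, crystal violet staining, microscopic plaques counted. IC50 from regression of % plaque reduction versus no-drug wells. Duplicate; ganciclovir as positive control.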

The test system of the next series is KB. The series is described as follows: Cytotoxicity against human KB cells after 48 hrs by crystal violet staining based spectrophotometric analysis. In kind it is cell-based. Summed up:
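KB cells at 5000 per well, left overnight at 37 °C. Compound added at eight concentrations in triplicate, 48 h at 37 °C in CO2 (two population doublings). Cells ethanol-fixed and crystal violet stained; dye eluted with acidified ethanol, read at 570 nm. IC50 by regression of % inhibition against log concentration.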

The next series deals with HFF. The series is described as follows: Cytotoxicity against HFF cells after 48 hrs by visual cytotoxicity observation assay. In kind it is cell-based, Homo sapiens. The note with it: Homo sapiens, HFF, 48 h.
Setting [5] is: Orthopoxvirus vaccinia, Copenhagen, HFF, 72 h.
The mark [6] stands for this setting: Human alphaherpesvirus 1, KOS, HFF, 72 h.
Where [7] appears, read: Human betaherpesvirus 5, Towne, HFF, 240 h.

As a reminder, the half-life is the time needed for the level to fall by half in the phase considered. For `COC(=O)[C@H](Cc1ccc(O[P@]2(=O)CO[C@@H](Cn3cnc4c(N)ncnc43)CO2)cc1)NC(=O)[C@@H](N)C(C)C`, the half-life is 1.58 h in series [1], 0.25 h in [2] and less than 0.5 h in series [3].
In general, IC50 refers to the midpoint of a concentration-inhibition curve. A higher IC50 goes with weaker potency. As for `COC(=O)[C@@H](N)Cc1ccc(OP2(=O)CO[C@@H](Cn3cnc4c(N)ncnc43)CO2)cc1` (mixture of isomers; form 1), the half-maximal inhibitory concentration (IC50) was 7 µM in [4] (Cowpox virus, HFF, 72 h); 3 µM with Vaccinia virus (setting [5]); 25 µM with Human alphaherpesvirus 1 (setting [6]); 0.45 µM with Human betaherpesvirus 5 (setting [7]); greater than 100 µM with KB; greater than 100 µM in the series on HFF.
For `CC(C)CNC(=O)[C@@H](N)Cc1ccc(O[P@]2(=O)CO[C@@H](Cn3cnc4c(N)ncnc43)CO2)cc1`, the half-life in series [1] is 2.03 h; in series [2], 0.433 h; in [3], 1.9 h.
As for `CC(C)OC(=O)[C@@H](N)Cc1ccc(O[P@]2(=O)CO[C@@H](Cn3ccc(N)nc3=O)CO2)cc1`, the half-life in series [1] was 2.02 h; in series [2] it was 0.367 h; in series [3], less than 0.5 h.
Regarding `CC(C)CNC(=O)[C@@H](N)Cc1ccc(OP2(=O)CO[C@@H](Cn3cnc4c(N)ncnc43)CO2)cc1` (mixture of isomers; form 1), the IC50 in series [4] (hff) is 7 µM; with Vaccinia virus (hff), 4.5 µM; with Human alphaherpesvirus 1 (setting [6]) it was 50 µM; in the series on Human betaherpesvirus 5 (hff), 0.3 µM; in the series on KB, greater than 100 µM; in the series on HFF it was greater than 100 µM.
As to `COC(=O)[C@H](Cc1ccc(OP2(=O)CO[C@@H](Cn3ccc(N)nc3=O)CO2)cc1)NC(=O)[C@@H](N)C(C)C` (mixture of isomers), the IC50 was 30 µM in [4] (Cowpox virus, HFF, 72 h); 20 µM in the series on Vaccinia virus (setting [5]); 15 µM in the series with Human alphaherpesvirus 1 (setting [6]); less than 0.1 µM in the series with Human betaherpesvirus 5 (setting [7]); greater than 100 µM with KB.
For `CC(C)(C)NC(=O)[C@H](N)Cc1ccc(O[P@@]2(=O)CO[C@@H](Cn3ccc(N)nc3=O)CO2)cc1`, the half-life in series [1] is 28.9 h; in [2] it was 10.5 h; in series [3], 28.9 h.
As to `CC(C)OC(=O)[C@@H](N)Cc1ccc(OP2(=O)CO[C@@H](Cn3ccc(N)nc3=O)CO2)cc1` (mixture of isomers; form 2), the IC50 in series [4] (hff) came to 10 µM; in the series with Vaccinia virus (hff), 8 µM; in the series on Human alphaherpesvirus 1 (hff), 3 µM; in the series with Human betaherpesvirus 5 (hff), 0.22 µM.
For `COC(=O)[C@H](N)Cc1ccc(O[P@]2(=O)CO[C@@H](Cn3ccc(N)nc3=O)CO2)cc1`, the half-life came to 1.52 h in series [1], 0.35 h in series [2] and 1.2 h in series [3].
On to `CC(C)OC(=O)[C@@H](N)Cc1ccc(OP2(=O)CO[C@@H](Cn3ccc(N)nc3=O)CO2)cc1` (mixture of isomers; form 1), for which the IC50 in [4] (hff) was 40 µM; in the series on Vaccinia virus (hff) it was 30 µM; in the series with Human alphaherpesvirus 1 (hff), 20 µM; with Human betaherpesvirus 5 (setting [7]), 0.12 µM; in the series with KB, greater than 100 µM; with HFF, greater than 100 µM.
For the molecule `CC(C)CNC(=O)[C@@H](N)Cc1ccc(O[P@@]2(=O)CO[C@@H](Cn3cnc4c(N)ncnc43)CO2)cc1`, the half-life came out at 12.8 h in series [1], 3.85 h in series [2] and 12.8 h in series [3].
In the case of `Nc1ccn(C[C@H]2COP(=O)(O)CO2)c(=O)n1` [CYCLIC CIDOFOVIR], the IC50 in [4] (Cowpox virus, HFF, 72 h) is 30 µM; with Human alphaherpesvirus 1 (setting [6]), 50 µM; in the series with KB, greater than 100 µM; in the series on HFF, greater than 100 µM.
Consider `COC(=O)[C@H](Cc1ccc(O[P@@]2(=O)CO[C@@H](Cn3cnc4c(N)ncnc43)CO2)cc1)NC(=O)[C@@H](N)C(C)C`, for which the results for the half-life in [1], in series [2] and in series [3] were 5.77 h, 1.1 h and less than 0.5 h, respectively.
With `COC(=O)[C@@H](N)Cc1ccc(OP2(=O)CO[C@@H](Cn3ccc(N)nc3=O)CO2)cc1` (mixture of isomers), the IC50 in series [4] (Cowpox virus, HFF, 72 h) is 50 µM; in the series with Vaccinia virus (setting [5]), 4 µM; in the series with Human alphaherpesvirus 1 (setting [6]), 25 µM; in the series on Human betaherpesvirus 5 (setting [7]), 0.23 µM; in the series on KB it was greater than 100 µM; in the series with HFF, greater than 100 µM.
On to `CC(C)(C)NC(=O)[C@H](N)Cc1ccc(OP2(=O)CO[C@@H](Cn3ccc(N)nc3=O)CO2)cc1` (mixture of isomers), for which the concentration for half-maximal inhibition (IC50) was 20 µM in series [4] (Cowpox virus, HFF, 72 h); 10 µM in the series on Vaccinia virus (setting [5]); 1.5 µM with Human alphaherpesvirus 1 (setting [6]); less than 0.1 µM with Human betaherpesvirus 5 (setting [7]); greater than 100 µM with KB; greater than 100 µM in the series with HFF.
As for `COC(=O)[C@H](N)Cc1ccc(OP2(=O)CO[C@@H](Cn3ccc(N)nc3=O)CO2)cc1` (mixture of isomers), the IC50 was 35 µM in series [4] (Cowpox virus, HFF, 72 h); 25 µM with Vaccinia virus (setting [5]); 35 µM in the series on Human alphaherpesvirus 1 (setting [6]); 0.2 µM in the series on Human betaherpesvirus 5 (setting [7]); greater than 100 µM with KB; greater than 100 µM in the series with HFF.
`Nc1ncnc2c1ncn2C[C@@H](CO)OCP(=O)(O)O`: the IC50 in [4] (Cowpox virus, HFF, 72 h) was 4 µM; in the series with Vaccinia virus (setting [5]), 2 µM; with Human alphaherpesvirus 1 (setting [6]) it was 35 µM; in the series with Human betaherpesvirus 5 (setting [7]) it was 0.41 µM; with KB, greater than 100 µM; with HFF it was 100 µM.
As for `Nc1ncnc2c1ncn2C[C@H]1COP(=O)(O)CO1`, the IC50 is 0.6 µM in series [4] (Cowpox virus, HFF, 72 h); 1 µM in the series with Vaccinia virus (setting [5]); 30 µM in the series on Human alphaherpesvirus 1 (setting [6]); 1.3 µM with Human betaherpesvirus 5 (setting [7]); greater than 100 µM in the series with KB; 100 µM in the series on HFF.
Turning to `CC(C)CNC(=O)[C@@H](N)Cc1ccc(OP2(=O)CO[C@@H](Cn3cnc4c(N)ncnc43)CO2)cc1` (mixture of isomers; form 3), the 50% inhibitory concentration (IC50) in series [4] (hff) worked out at 2.5 µM; with Vaccinia virus (hff), 1 µM; in the series with Human betaherpesvirus 5 (hff) it was 0.55 µM.
Regarding `COC(=O)[C@@H](N)Cc1ccc(O[P@@]2(=O)CO[C@@H](Cn3cnc4c(N)ncnc43)CO2)cc1`, the half-life in series [1] is 5.5 h; in [3], less than 0.5 h.
The like results for `COC(=O)[C@@H](N)Cc1ccc(O[P@]2(=O)CO[C@@H](Cn3cnc4c(N)ncnc43)CO2)cc1` were, in that order, 0.917 h and less than 0.5 h.
`Nc1nc2c(ncn2COCCO)c(=O)[nH]1` [ACYCLOVIR]: inhibition with Human alphaherpesvirus 1 (setting [6]) was half-maximal at 0.6 µM (IC50).
In the case of `COC(=O)[C@H](Cc1ccc(OP2(=O)CO[C@@H](Cn3cnc4c(N)ncnc43)CO2)cc1)NC(=O)[C@@H](N)C(C)C` (mixture of isomers), the IC50 in series [4] (Cowpox virus, HFF, 72 h) is 8 µM; in the series on Vaccinia virus (setting [5]), 4 µM; in the series with Human alphaherpesvirus 1 (setting [6]), 35 µM; with Human betaherpesvirus 5 (setting [7]) it was 0.3 µM; in the series with KB it was greater than 100 µM; in the series on HFF, greater than 100 µM.
Consider `Nc1ccn(C[C@@H](CO)OCP(=O)(O)O)c(=O)n1` [CIDOFOVIR], for which the IC50 in series [4] (Cowpox virus, HFF, 72 h) is 30 µM; with Human betaherpesvirus 5 (setting [7]) it was 0.28 µM; with KB it was greater than 100 µM; with HFF it was 100 µM.
Turning to `CC(C)CNC(=O)[C@@H](N)Cc1ccc(OP(=O)(O)CO[C@H](CO)Cn2cnc3c(N)ncnc32)cc1`, the IC50 in series [4] (Cowpox virus, HFF, 72 h) was 3 µM; in the series with Vaccinia virus (setting [5]), 0.5 µM; with Human alphaherpesvirus 1 (setting [6]), 45 µM; in the series with Human betaherpesvirus 5 (setting [7]), 0.29 µM; in the series on KB, greater than 100 µM; with HFF, 100 µM.
On to `COC(=O)[C@@H](N)Cc1ccc(OP2(=O)CO[C@@H](Cn3cnc4c(N)ncnc43)CO2)cc1` (mixture of isomers; form 2), for which the IC50 in series [4] (hff) was 3.5 µM; in the series on Human alphaherpesvirus 1 (hff) it was 35 µM.
In the case of `C/C(=N\NC(N)=S)c1ccccn1`, the IC50 in the series on KB stood at 3 µM.
As for `Nc1nc2c(ncn2COC(CO)CO)c(=O)[nH]1` [GANCICLOVIR], the IC50 in the series with Human betaherpesvirus 5 (setting [7]) was 0.14 µM; with HFF it was greater than 100 µM.
